Screening results deposited in PubChem by several laboratories.
Rows were chosen to be rich in hits. Some 2.5% of all compounds tested hit in one or more screens of this group.
ADAM17 inh: inhibitors of human ADAM17 | actives 0.83% (n = 370,000) | AID 720648 | inhibition, % at 6.95 µM | P78536 | recombinant ADAM17, EDANS/DABCYL FRET peptide cleavage;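 active means inhibition above the mean of compounds lying between control limits plus 3 SD, set per campaign, cut at about 8.5% in these data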;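 further: 0% = DMSO-only wells as the low control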
proKLK7 act: proKLK7 (human) activation, primary screen. P49862. purified proKLK7, EDANS-DABCYL substrate fluorescence; 100% is mature enzyme control, 0% vehicle. activation, % at 7 µM. actives 0.9% (n = 370,000). AID 652039;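 active means activation above the mean of all tested compounds plus 3 SD, computed per campaign excluding outliers beyond control limits, cut at about 13% in these data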
Target sequence (P49862 whole entry, looked up): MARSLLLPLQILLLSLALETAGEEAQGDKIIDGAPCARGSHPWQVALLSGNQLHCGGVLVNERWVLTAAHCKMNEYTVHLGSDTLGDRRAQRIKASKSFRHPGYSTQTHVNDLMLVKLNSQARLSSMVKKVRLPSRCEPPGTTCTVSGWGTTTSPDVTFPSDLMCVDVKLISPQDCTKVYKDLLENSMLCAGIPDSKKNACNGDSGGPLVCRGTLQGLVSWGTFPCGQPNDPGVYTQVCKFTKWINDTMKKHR
ADAM10 inh: inhibitors of human ADAM10; recombinant ADAM10, EDANS/DABCYL FRET peptide cleavage, 3 h; actives 0.62% (n = 370,000); inhibition, % at 7 µM;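 active means inhibition above a per-campaign cutoff equal to the mean of compounds falling between control-based bounds plus 3 SD, cut at about 20% in these data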;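 further: 0% = DMSO wells while the 100% control is not disclosed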
GASC-1 inh: inhibitors of human GASC-1 (JMJD2C) demethylase; GST-JMJD2C(1-420) H3K9me3 demethylation, DELFIA europium; inhibition, % at 2.35 µM; actives 0.069% (n = 330,000);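 active means more than half of a compound's replicate wells show inhibition beyond 50%, single wells judged on their own value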;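 further: signal counts dimethyl H3K9 product captured on neutravidin plate; 0% = median of DMSO wells and 100% = 0.3 times that DMSO median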
Target sequence (Q9H3R0 1-420 limits assumed): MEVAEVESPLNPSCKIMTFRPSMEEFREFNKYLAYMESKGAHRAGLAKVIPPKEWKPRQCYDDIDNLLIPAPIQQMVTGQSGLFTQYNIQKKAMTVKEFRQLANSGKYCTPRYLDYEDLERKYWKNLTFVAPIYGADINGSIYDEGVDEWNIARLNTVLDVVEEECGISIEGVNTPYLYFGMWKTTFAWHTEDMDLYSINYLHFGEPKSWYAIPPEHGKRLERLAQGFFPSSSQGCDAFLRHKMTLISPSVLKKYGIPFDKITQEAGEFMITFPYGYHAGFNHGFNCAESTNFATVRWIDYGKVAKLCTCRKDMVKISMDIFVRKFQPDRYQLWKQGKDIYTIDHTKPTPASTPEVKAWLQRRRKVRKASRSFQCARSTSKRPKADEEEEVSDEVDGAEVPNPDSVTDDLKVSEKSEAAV
NR2E3 ag-1: human photoreceptor-specific nuclear receptor agonism; CHO-S Gal4-NCOR/VP16-NR2E3 two-hybrid, luciferase; Q9Y5X4; inhibition of corepressor binding, % at 3.98 µM; actives 0.35% (n = 360,000);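 active means inhibition above the mean of all tested compounds plus 3 SD, cut at about 70% in these data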;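 further: 0% = DMSO with NR2E3 transfected cells and 100% = cells lacking NR2E3 construct; higher means lower luciferase signal from less NR2E3 corepressor binding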
NR2E3 ag-2: agonists of human nuclear receptor NR2E3; Q9Y5X4; inhibition of corepressor binding, % at 4.78 µM; actives 0.12% (n = 320,000); GST-NR2E3/biotin-RetCOR TR-FRET, 1536-well;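 active means percent inhibition above the cutoff of mean plus 3 SD of all tested compounds, set per screening campaign, cut at about 20% in these data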;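 further: 0% = DMSO wells and 100% = biotin wells as full block of FRET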
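Assay system: NR2E3–RetCOR corepressor complex. Quantity: 1.35 nM GST-NR2E3. Buffer or medium: pH 7.5 Tris-based buffer. Reagent: biotinylated RetCOR corepressor at 7 nM final. Schedule: 5 h at 4 °C. Detection: TR-FRET, emission read at 617 and 671 nm. Replicates: one well per compound, singlicate testing.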
ADAM10 counter: counter-screen for ADAM17 exosite inhibitors: inhibitors of human ADAM10. shares compounds with ADAM17 inh. recombinant ADAM10, EDANS/DABCYL FRET peptide cleavage, 3 h. actives 47% (n = 2,900). inhibition, % at 6.95 µM;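 active means mean inhibition over the triplicate runs exceeds the activity threshold set in the earlier primary screen, cut at about 20% in these data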;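 further: 0% = DMSO wells and 100% = marimastat wells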
ADAM17 confirm: human ADAM17 inhibition, confirmation; shares compounds with ADAM17 inh; recombinant ADAM17, EDANS/DABCYL QFRET peptide cleavage; inhibition, % at 6.95 µM; actives 65% (n = 2,900);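 active means mean inhibition across replicates above the hit cutoff set in the primary screen, cut at about 8.5% in these data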;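 further: 0% = DMSO wells and 100% = marimastat wells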
* marks the source's active call; other numbers are inactive results.

CC(C)C[C@H](NC(=O)c1[nH]cnc1C(=O)N[C@@H](Cc1ccccc1)C(=O)OC(C)(C)C)C(=O)OC(C)(C)C was read as ADAM17 inh -1.5, proKLK7 act -0.2, ADAM10 inh 7.2, GASC-1 inh 0.1, NR2E3 ag-1 9.6 and NR2E3 ag-2 -2.6.
For CC(NC(=S)NC1CCCCC1)c1ccccc1 (stereo not drawn) the results were ADAM17 inh -0.7, proKLK7 act -0.1, ADAM10 inh -4.6, GASC-1 inh -2.0, NR2E3 ag-1 -15.6 and NR2E3 ag-2 0.1.
Screening COc1ccc(NS(=O)(=O)c2cc(NC(=O)CCSc3ccccc3)ccc2OC)cc1 returned ADAM17 inh 10.0*, proKLK7 act 0.1, ADAM10 inh 14.4, GASC-1 inh -0.3, NR2E3 ag-1 -6.7, NR2E3 ag-2 -1.9, ADAM10 counter 42.3* and ADAM17 confirm 21.7*.
`COc1ccc(-c2cc(-c3n[nH]c(=S)n3-c3cccc4ccccc34)[nH]n2)cc1` gave ADAM17 inh 8.7*, proKLK7 act 0.3, ADAM10 inh 18.5, GASC-1 inh -1.3, NR2E3 ag-1 41.5, NR2E3 ag-2 4.2, ADAM10 counter 18.3 and ADAM17 confirm 8.1.
CCOc1ccc(-n2c(SCC(=O)Nc3ccccc3-c3ccccc3)nnc2-c2ccccc2)cc1 was read as ADAM17 inh 9.6*, proKLK7 act 0.4, ADAM10 inh 18.4, ADAM10 counter 37.7* and ADAM17 confirm 20.3*.
`CCO[C@@H]1OC(C(=O)N2CCN(Cc3ccccc3)CC2)=C[C@H](c2ccc(Br)cc2)[C@H]1CCCO` gave ADAM17 inh 10.2*, proKLK7 act 0.1, ADAM10 inh 18.8, GASC-1 inh 8.7, NR2E3 ag-1 -22.3, NR2E3 ag-2 1.2, ADAM10 counter 4.4 and ADAM17 confirm 7.4.
Screening CC(=O)NC1(NC(C)=O)CCN(C)CC1 returned ADAM17 inh -0.9, proKLK7 act 0.2, ADAM10 inh 1.4, GASC-1 inh -8.1, NR2E3 ag-1 -9.5 and NR2E3 ag-2 -1.1.
O=C(Oc1ccccc1-c1nnco1)c1ccc(Cl)cc1 was read as ADAM17 inh 9.7*, proKLK7 act 0.9, ADAM10 inh 6.9, GASC-1 inh -3.8, NR2E3 ag-1 0.0, NR2E3 ag-2 -2.8, ADAM10 counter 3.6 and ADAM17 confirm 5.7.
For Cc1cc2cc(CNC(=S)NC3CCCCC3)ccc2n1C the results were ADAM17 inh -2.0, proKLK7 act -0.3, ADAM10 inh -1.2, GASC-1 inh 8.7, NR2E3 ag-1 3.3 and NR2E3 ag-2 1.8.
Screening COc1ccc(CCN(Cc2cccs2)S(=O)(=O)c2ccc(F)cc2)cc1OC returned ADAM17 inh 15.2*, proKLK7 act -0.3, ADAM10 inh 19.1, ADAM10 counter 9.8 and ADAM17 confirm 7.0.
Screening CCc1ccc([C@H]2[C@@H]3C(=O)C[C@@H]4C(=O)N(c5ccccc5)C(=O)[C@@H]4[C@@H]3CN2S(=O)(=O)c2ccc(C)cc2)cc1 returned ADAM17 inh 8.7*, proKLK7 act 0.7, ADAM10 inh 10.0, NR2E3 ag-1 3.0, ADAM10 counter 10.4 and ADAM17 confirm 10.4*.
For Cc1c(NC(=O)c2cccc(NC(=O)c3ccco3)c2)cccc1C(=O)O the results were ADAM17 inh 9.0*, proKLK7 act -0.1, ADAM10 inh 5.6, GASC-1 inh -3.2, NR2E3 ag-1 9.2, NR2E3 ag-2 4.6, ADAM10 counter -7.2 and ADAM17 confirm -0.8.
`COc1ccc(C2=NS(=O)(=O)N(C)C(C(=O)Nc3ccc(C)cc3)=C2)cc1` gave ADAM17 inh 8.9*, proKLK7 act 0.4, ADAM10 inh 18.9, GASC-1 inh -0.7, NR2E3 ag-1 16.6, NR2E3 ag-2 5.4, ADAM10 counter 19.3 and ADAM17 confirm 13.5*.
`COc1cc(/C=c2\s/c(=C(/C#N)C(=O)N3CCCC3)n(-c3ccccc3)c2=O)ccc1O` gave ADAM17 inh -1.8, proKLK7 act 0.5, ADAM10 inh 0.1, GASC-1 inh 4.2, NR2E3 ag-1 -9.7 and NR2E3 ag-2 1.5.
For COc1ccc(-c2nnc(SCC(=O)Nc3cccc4ccccc34)n2Cc2ccco2)cc1 the results were ADAM17 inh 2.2, proKLK7 act -1.4 and ADAM10 inh 3.3.
Screening O=C(OCc1ccccc1)[C@H](Cc1ccccc1)NC(=O)[C@@H]1CC=C[C@@H]2CCN(CCc3ccccc3)C(=O)[C@@H]21 returned ADAM17 inh 6.1 and ADAM10 inh 16.2.
`CC1CCN(C2(O)C(=O)Nc3ccc([N+](=O)[O-])cc32)CC1` (stereo not drawn) gave ADAM17 inh 10.6*, proKLK7 act 0.5, ADAM10 inh 17.2, GASC-1 inh 2.3, NR2E3 ag-1 11.0, NR2E3 ag-2 -1.9, ADAM10 counter 12.0 and ADAM17 confirm 7.9.
Screening O=C(Nc1ccc(Br)c(C(F)(F)F)c1)c1ccc(C(F)(F)F)cc1 returned ADAM17 inh 5.9, proKLK7 act 0.9, ADAM10 inh 14.8, GASC-1 inh -4.0, NR2E3 ag-1 -8.1 and NR2E3 ag-2 -1.1.
Screening O=C(/C=C/c1ccc(N2CCCCC2)c([N+](=O)[O-])c1)c1ccc(O)cc1 returned ADAM17 inh 9.4*, proKLK7 act -0.2, ADAM10 inh 15.6, GASC-1 inh 7.3, NR2E3 ag-1 -98.5, NR2E3 ag-2 -3.0, ADAM10 counter 25.8* and ADAM17 confirm 14.2*.
`O=C(Nc1nnc([C@@H]2C[C@H](O)[C@@H](CO)O2)s1)Nc1ccccc1Oc1ccccc1` gave ADAM17 inh -0.7, proKLK7 act -0.2, ADAM10 inh -2.1 and NR2E3 ag-1 -45.3.
COCCNC(=O)C1CCCN(C(=O)c2ccc(SC(F)(F)F)cc2)CC1 (stereo not drawn) was read as ADAM17 inh -2.0, proKLK7 act 0.2, ADAM10 inh -0.5 and NR2E3 ag-1 -26.3.
For N#CCSc1nnc(COc2ccccc2)n1-c1ccccc1 the results were ADAM17 inh 10.8*, proKLK7 act -0.1, ADAM10 inh 16.0, GASC-1 inh 5.4, NR2E3 ag-1 1.2, NR2E3 ag-2 0.3, ADAM10 counter -4.4 and ADAM17 confirm -2.1.
